Experimental data of several laboratories.
Target: 5'-AMP-activated protein kinase catalytic subunit alpha-2 (PRKAA2, Homo sapiens, UniProt P54646)
Concentration: 1 µM

| Compound | read-out | method | remaining binding |
| --- | --- | --- | --- |
| O=C(NCC1CCOCC1)c1n[nH]cc1NC(=O)c1c(F)cccc1F | binding | competition with immobilised ligand | 100% |
| N[C@H]1CCN(c2nccc(-c3cnn4ncccc34)n2)C1 | binding | – | 100% |
| CCN1CCN(Cc2ccc(C(=O)Nc3ccc(C)c(Oc4ccc5c(c4)CC(=O)N5)c3)cc2C(F)(F)F)CC1 | binding | competition with immobilised ligand | 100% |
| CN(C)c1nccc(-c2cnc3ncccn23)n1 | binding | – | 80% |
| COc1cnc(Nc2cccc(S(N)(=O)=O)c2)nc1N1CCN(c2ccccc2)C(=O)C1 | binding | competition with immobilised ligand | 100% |
| CN(C)c1nccc(-c2cnn3ncccc23)n1 | binding | – | 100% |
| Cc1cnc(Nc2ccc(C(=O)N3CCC(N4CCCC4)CC3)cc2)nc1-c1cc2ccccc2s1 | binding | competition with immobilised ligand | 7% |
| CCC(=O)N[C@@H]1CC[C@H](C(=O)N(C)c2ccc(-c3nc4ccccc4o3)cc2)C1 | cell-free assay | competition with immobilised ligand | 74% |
| COc1cnc(Nc2cccc(S(N)(=O)=O)c2)nc1N1CCN(c2ccccc2)CC1 | binding | competition with immobilised ligand | 100% |
| CC1=C(C#N)[C@@H](c2ccc3[nH]nc(C)c3c2)C(C#N)=C(c2ccc(Cl)cc2)N1 | cell-free assay | competition with immobilised ligand | 95.3% |
| O=C(NCCCN1CCOCC1)c1ccc(Nc2ncc(Cl)c(-c3ccc(Cl)s3)n2)cc1 | binding | competition with immobilised ligand | 17% |
| CNC(=O)Nc1ccc2c(c1)CC[C@@]21OC(=O)N(CC(=O)N(Cc2ccc(F)cc2)[C@@H](C)C(F)(F)F)C1=O | cell-free assay | competition with immobilised ligand | 99% |
| CN(c1nccc(-c2cnn3ncccc23)n1)C1CC1 | binding | – | 100% |
| O=C(c1ccc(Nc2ncc(Cl)c(-c3cc4ccccc4s3)n2)cc1)N1CCC(N2CCCC2)CC1 | binding | competition with immobilised ligand | 4% |
| O=C(NS(=O)(=O)c1ccc(NCC2CCOCC2)c([N+](=O)[O-])c1)c1ccc(N2CCN(Cc3ccc(C(F)(F)F)cc3-c3ccc(Cl)cc3)CC2)cc1Oc1cnc2[nH]ccc2c1 | cell-free assay | competition with immobilised ligand | 100% |
| F[C@@H]1CCN(c2nccc(-c3cnn4ncccc34)n2)C1 | binding | – | 100% |
| C[C@H](c1ccc(F)cc1)N(Cc1cccc(C(=O)O)c1)C(=O)c1cnc2ccccc2c1 | cell-free assay | competition with immobilised ligand | 100% |
| Nc1ncc2c(n1)-c1c([nH]c3ccc(C#CC4CC4)cc13)CCCC2 | binding | competition with immobilised ligand | 85% |
| COc1ccnn2ncc(-c3ccnc(N(C)C)n3)c12 | binding | – | 79% |
| Cc1c(NC(=O)c2cc(C(N)=O)nc3cc(F)ccc23)c(C(F)(F)F)nn1Cc1ccc(C(C)(C)C)cc1 | cell-free assay | competition with immobilised ligand | 100% |
| C[C@H]1CCN(c2nccc(-c3cnn4ncccc34)n2)C1 | binding | – | 84% |
| CNC(=O)Nc1ccc2c(c1)[C@@]1(CC2)OC(=O)N(CC(=O)N(Cc2ccc(F)cc2)[C@@H](C)C(F)(F)F)C1=O | cell-free assay | competition with immobilised ligand | 57% |
